Values after ≈ are worked out from the molar mass of the structure shown. Active and inactive are the calls of the source. The calls are words filed in the database; no cut-off is given here. Some results are limits rather than exact numbers.

The values that follow come from ChEMBL document CHEMBL4000180, “Structure-Activity Relationships of Small Molecule Autotaxin Inhibitors with a Discrete Binding Mode” (J Med Chem, 2017).

Series [1] concerns the target T1, Autotaxin (Homo sapiens, UniProt Q13822). In words: Inhibition of recombinant human ATX using bisP-nitrophenyl phosphate as substrate measured after 30 mins.
Series [2] addresses T1, Autotaxin. As to the kind of experiment: Inhibition of human ATX expressed in HEK293 Flp-In cells using LPC as substrate measured every 30 sec for 90 mins by fluorescence assay. It counts as cell-based.
The target of series [3] is T1, Autotaxin. In words: Inhibition of ATX in human MDA-MB-435S cells using lysophosphatidyl choline as substrate preincubated for 15 mins followed by substrate addition measured after 90 mins. It counts as cell-based.
A short description of series [4]: Apparent permeability of the compound at pH 7.4. It counts as physicochemical. The conditions noted are these: not told.
A short description of series [5]: Lipophilicity, log D of the compound at pH 7.4 by chromatographic method. The conditions noted are these: buffer. It counts as physicochemical.
The nature of series [6]: Kinetic aqueous solubility by CLND method. The settings on record: read-out: Kinetic_solubility. It counts as physicochemical.
Series [7] has as its target T1, Autotaxin. As to the kind of experiment: Inhibition of ATX (unknown origin) using lysophosphatidyl choline as substrate. In short, it runs like this:
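Human ATX produced in HEK293 Flp-In cells, 20 nM, incubated with 150 μM LPC(18:1) in 50 mM Tris pH 7.4, 0.01% Triton X-100, 50 mM CaCl2 with choline oxidase (1 U/ml), HRP (2 U/ml) and 2 mM homovanillic acid. Choline release read as HVA fluorescence, ex/em 320/450 nm, every 30 s for 90 min. Screen 400 nM–100 μM (n = 3); 10-point curves 0.3 nM–10 μM, n = 2.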

The target in series [8] is T1, Autotaxin. As to the kind of experiment: Noncompetitive inhibition of human ATX expressed in HEK293 Flp-in cells up to 11 nM using varying lysophosphatidyl choline substrate level by Lineweaver-Burk plot analysis. The format is cell-based. In short, it runs like this: (§1)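 hATX from HEK293 Flp-In cells; choline release from LPC coupled to choline oxidase/HRP/homovanillic acid fluorescence in Tris pH 7.4 buffer with CaCl2 and Triton X-100. Activity measured across varying LPC concentrations at fixed inhibitor concentrations; mixed-inhibition model fitted to obtain alpha (near 1 taken as noncompetitive), with Lineweaver-Burk double-reciprocal plots for display.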

For series [9], the target named is T1, Autotaxin. In words: Noncompetitive inhibition of human ATX expressed in HEK293 Flp-in cells up to 800 nM using varying lysophosphatidyl choline substrate level by Lineweaver-Burk plot analysis. It counts as cell-based. In short, it runs like this: as §1

Usually IC50 stands for the midpoint of a concentration-inhibition curve. Regarding `Cc1ccc2c(Sc3cccc(C(=O)O)n3)c(C)n(-c3cnn(C)c3)c2c1`, the results for the IC50 on Autotaxin [1] and on Autotaxin [2] (read-out: IC50) were 85 nM and 25 nM, respectively.

For orientation: Papp means the rate of passage across a membrane or cell layer, normalised by area and donor concentration. A word on the chromatographic logD: it is a lipophilicity value derived from retention on a column. The low end stands for a more hydrophilic compound, the high end for a more lipophilic compound. With `Cc1c(Sc2cccc(C(=O)O)n2)c2ccc(Cl)cc2n1-c1cnn(C)c1`, the figures for the IC50 at Autotaxin [1], at Autotaxin [3] and on Autotaxin [2] (read-out: IC50) were 22 nM, less than 300 nM and 4 nM, respectively. For the same compound, the Papp in series [4] is 2.3 ×10⁻⁶ cm/s. Also, the chromatographic logD in series [5] was found to be 2.7. In addition, in series [6], the solubility kinetic is 377 µM (≈ 150 µg/mL).

For the compound `Cc1c(Oc2cccc(C(=O)O)c2)c2ccccc2n1-c1cnn(C)c1`, the IC50 at Autotaxin [2] (read-out: IC50) was greater than 30000 nM.

For the compound `Cc1c(Sc2cccc(C(=O)O)n2)c2ccc(Cl)cc2n1-c1ccccc1`, the Papp in series [4] was 15.5 ×10⁻⁶ cm/s. This compound also returned a chromatographic logD in series [5] of 4.3. In addition, the IC50 result against Autotaxin [2] (hek293) was “Nd(Insoluble)”. Also, the solubility kinetic in series [6] was found to be 485 µM (≈ 192 µg/mL).

Regarding `Cc1c(Sc2cccc(C(=O)O)n2)c2ccccc2n1C`, the half-inhibitory concentration (IC50) on Autotaxin [2] (read-out: IC50) was greater than 30000 nM.

For `Cc1[nH]c2cc(Cl)ccc2c1Sc1cccc(C(=O)O)n1`, the IC50 on Autotaxin [1] is 604 nM; on Autotaxin [2] (read-out: IC50) it was 25 nM. The Papp in series [4] was determined as 1.1 ×10⁻⁶ cm/s. The chromatographic logD in series [5] came out at 2.19. Further, the solubility kinetic in series [6] was no less than 395 µM.

Regarding `Cc1cc2ccc(Cl)cc2n1-c1cnn(C)c1`, the IC50 at Autotaxin [2] (read-out: IC50) was greater than 30000 nM.

For `Cc1c(Oc2cccc(C(=O)O)c2)c2ccc(Cl)cc2n1-c1cnn(C)c1`, the IC50 at Autotaxin [1] came out at 204 nM; at Autotaxin [2] (read-out: IC50) it was 726 nM.

Consider `Cc1c(Sc2cccc(C(=O)O)c2)c2ccc(Cl)cc2n1C1CCCC1`, for which the half-inhibitory concentration (IC50) on Autotaxin [1] was greater than 4000 nM; on Autotaxin [2] (read-out: IC50), 20000 to 25000 nM.

`Cc1c(Sc2cccc(C(=O)O)c2)c2ccccc2n1-c1ccccc1`: the IC50 is greater than 30000 nM on Autotaxin [1] and greater than 5000 nM at Autotaxin [2] (read-out: IC50).

`Cc1c(Sc2cccc(C(=O)O)n2)c2ccccc2n1C1CCCC1`: on Autotaxin [2] (read-out: IC50), the IC50 is greater than 30000 nM.

`Cc1c(Sc2cccc(C(=O)O)n2)c2ccccc2n1-c1ccccc1`: the IC50 on Autotaxin [2] (read-out: IC50) was greater than 30000 nM.

Turning to `Cc1[nH]c2cc(Cl)ccc2c1Sc1cccc(C(=O)O)c1`, the results for the IC50 at Autotaxin [1] and on Autotaxin [2] (read-out: IC50) were 290 nM and 747 nM, respectively.

Consider `Cc1c(Sc2cccc(C(=O)O)c2F)c2ccc(Cl)c(F)c2n1CC(=O)N1CC2(CC2)c2ccccc21`, for which the IC50 at Autotaxin [7] worked out at 2 nM.

Turning to `Cc1c(Sc2cccc(C(=O)O)n2)c2ccc(F)cc2n1-c1ccn(C)n1`, the IC50 at Autotaxin [1] is 816 nM; on Autotaxin [2] (read-out: IC50), 349 nM.

As for `Cc1[nH]c2ccccc2c1Sc1cccc(C(=O)O)c1`, the IC50 at Autotaxin [2] (read-out: IC50) was greater than 30000 nM.

In the case of `Cc1c(Sc2cccc(C(=O)O)n2)c2cc(Cl)ccc2n1-c1cnn(C)c1`, at Autotaxin [2] (read-out: IC50), the IC50 came out at 258 nM.

As for `COc1ccc2c(Sc3cccc(C(=O)O)n3)c(C)n(-c3cnn(C)c3)c2c1`, the IC50 at Autotaxin [1] was 75 nM; on Autotaxin [2] (read-out: IC50) it was 124 nM.

On to `Cc1c(Cc2cccc(C(=O)O)c2)c2ccc(Cl)cc2n1-c1cnn(C)c1`, for which the IC50 came to 33 nM at Autotaxin [1] and 660 nM at Autotaxin [2] (read-out: IC50).

For the compound `Cc1[nH]c2ccccc2c1Sc1cccc(C(=O)O)n1`, on Autotaxin [2] (read-out: IC50), the IC50 was greater than 30000 nM.

With `Cc1c(Cc2cccc(C(=O)O)n2)c2ccccc2n1-c1cnn(C)c1`, on Autotaxin [2] (read-out: IC50), the IC50 was greater than 30000 nM.

Turning to `Cc1c(Sc2cccc(C(=O)O)n2)c2c(Cl)cccc2n1-c1cnn(C)c1`, on Autotaxin [2] (read-out: IC50), the IC50 was greater than 30000 nM.

Take `Cc1c(Sc2cccc(C(=O)O)n2)c2ccc(Cl)cc2n1C1CCCC1`: the values for the IC50 at Autotaxin [1] and on Autotaxin [2] (read-out: IC50) were 2000 nM and greater than 2800 nM, respectively. For the same compound, the Papp in series [4] amounted to 29 ×10⁻⁶ cm/s. In addition, the chromatographic logD in series [5] is 4.05. Further, the solubility kinetic in [6] was found to be 336 µM (≈ 130 µg/mL).

For `Cc1c(SCCCC(=O)O)c2ccccc2n1-c1cnn(C)c1`, on Autotaxin [2] (read-out: IC50), the IC50 is greater than 10000 nM.

With `Cc1[nH]c2cc(F)ccc2c1Sc1cccc(C(=O)O)n1`, the IC50 at Autotaxin [2] (read-out: IC50) was greater than 20000 nM.

For the compound `Cn1cc(-c2cccc(Sc3cccc(C(=O)O)n3)c2)cn1`, the inhibition result at Autotaxin [2] is “inactive”.

`Cc1c(Cc2cccc(C(=O)O)n2)c2ccc(Cl)cc2n1-c1cnn(C)c1`: the IC50 is 89 nM on Autotaxin [1] and 339 nM at Autotaxin [2] (read-out: IC50).

As for `Cc1c(Sc2cccc(C(=O)O)c2)c2ccc(Cl)cc2n1-c1cnn(C)c1`, the IC50 on Autotaxin [3] is less than 300 nM; on Autotaxin [2] (read-out: IC50), 11 nM. In addition, the Papp in series [4] stood at 6.4 ×10⁻⁶ cm/s. The compound further came in with a chromatographic logD in series [5] of 3.36. Further, the solubility kinetic in series [6] was 556 µM (≈ 221 µg/mL).

Turning to `Cc1[nH]c2cccc(C)c2c1Sc1cccc(C(=O)O)n1`, the concentration for half-maximal inhibition (IC50) on Autotaxin [2] (read-out: IC50) is greater than 8000 nM.

As to `Cc1cccc2c1c(Sc1cccc(C(=O)O)n1)c(C)n2-c1cnn(C)c1`, the IC50 on Autotaxin [2] (read-out: IC50) is greater than 10000 nM.

As for `Cc1c(Sc2cccc(C(=O)O)c2)c2ccc(Cl)cc2n1C`, the IC50 was 100 nM on Autotaxin [1], 1200 nM on Autotaxin [2] (read-out: IC50) and greater than 1000 nM against Autotaxin [7]. Further, the inhibition entry at Autotaxin [8] was “Active”.

In the case of `Cc1c(SCCCC(=O)O)c2ccc(Cl)cc2n1-c1cnn(C)c1`, at Autotaxin [2] (read-out: IC50), the IC50 is greater than 30000 nM.

As to `Cc1c(Sc2cccc(C(=O)O)n2)c2ccccc2n1-c1cnn(C)c1`, the IC50 at Autotaxin [1] turned out to be 5700 nM; at Autotaxin [2] (read-out: IC50), 1700 nM. On Autotaxin [9], the inhibition result is “Active”.

As for `Cc1c(Sc2cccc(C(=O)O)n2)c2c(F)cccc2n1-c1ccn(C)n1`, on Autotaxin [2] (read-out: IC50), the IC50 fell in the range of 3000 to 3500 nM.

Turning to `Cc1c(Cc2cccc(C(=O)O)c2)c2ccccc2n1-c1cnn(C)c1`, on Autotaxin [2] (read-out: IC50), the IC50 is greater than 30000 nM.

As to `Cc1c(Sc2cccc(C(=O)O)c2)c2ccc(Cl)cc2n1-c1ccccc1`, the IC50 at Autotaxin [1] is 5 nM; against Autotaxin [3], less than 300 nM; at Autotaxin [2] (read-out: IC50), 81 nM.

As for `COc1cccc2c1c(Sc1cccc(C(=O)O)n1)c(C)n2-c1cnn(C)c1`, on Autotaxin [2] (read-out: IC50), the IC50 was greater than 30000 nM.

With `Cc1c(Sc2cccc(C(=O)O)n2)c2ccc(Cl)cc2n1C`, the IC50 at Autotaxin [1] was greater than 4000 nM; at Autotaxin [2] (read-out: IC50), 31 nM. Also, the Papp in series [4] was 3.2 ×10⁻⁶ cm/s. In series [5], this compound yielded a chromatographic logD of 2.68. In addition, the solubility kinetic in series [6] was found to be 300 µM (≈ 99.8 µg/mL).
